According to article PMC6605684 (The Journal of General Physiology, 2019):
“And” between values parts separate entries of the source, which are not always exact repeats. Identical values can stand only once. “Also recorded” adds a separate entry of the source.

What was measured:
Assay in all cases: Inside-out patch-clamp of CFTR currents in transfected CHO cells
Assay type in all cases: cell-based
N1138L/G551D-CFTR = N1138L/G551D-CFTR (Homo sapiens, UniProt P13569, G551D/N1138L)
How it was run: (§1)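 CFTR construct and GFP plasmid cotransfected into CHO cells, held at 27°C for 2–6 d. Inside-out patches at room temperature, −30 mV, NMDG-Cl solutions at pH 7.4. Channels preactivated with 25 IU PKA plus 2 mM MgATP, then test compound (max 40 µM) applied in 2 mM ATP. ATP-subtracted steady-state currents normalized to the 3 µM response in the same patch. Hill fit with base 0 and maximum 1; EC50 ± SD of fit; 3–7 patches per point.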

N1138Y/G551D-CFTR = N1138Y/G551D-CFTR (Homo sapiens, UniProt P13569, G551D/N1138Y)
How it was run: as §1

[1] = target: R347S-CFTR (ΔR-CFTR background) (Homo sapiens, UniProt P13569, R347S); details: pH 7.4
How it was run: (§2)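 Channels in ATP exposed to test compound at pH 7.4; percent change of mean current scored. Perfusate then switched to pH 5.5, with or without prior compound exposure at pH 7.4. Fold increase taken as peak current at pH 5.5 divided by mean current at pH 7.4.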

S263A-CFTR = S263A-CFTR (Homo sapiens, UniProt P13569, S263A)
How it was run: as §1

Q237A-CFTR = Q237A-CFTR (Homo sapiens, UniProt P13569, Q237A)
How it was run: as §1

D993A-CFTR = D993A-CFTR (Homo sapiens, UniProt P13569, D993A)
Chain of D993A-CFTR (P13569 whole entry D993A): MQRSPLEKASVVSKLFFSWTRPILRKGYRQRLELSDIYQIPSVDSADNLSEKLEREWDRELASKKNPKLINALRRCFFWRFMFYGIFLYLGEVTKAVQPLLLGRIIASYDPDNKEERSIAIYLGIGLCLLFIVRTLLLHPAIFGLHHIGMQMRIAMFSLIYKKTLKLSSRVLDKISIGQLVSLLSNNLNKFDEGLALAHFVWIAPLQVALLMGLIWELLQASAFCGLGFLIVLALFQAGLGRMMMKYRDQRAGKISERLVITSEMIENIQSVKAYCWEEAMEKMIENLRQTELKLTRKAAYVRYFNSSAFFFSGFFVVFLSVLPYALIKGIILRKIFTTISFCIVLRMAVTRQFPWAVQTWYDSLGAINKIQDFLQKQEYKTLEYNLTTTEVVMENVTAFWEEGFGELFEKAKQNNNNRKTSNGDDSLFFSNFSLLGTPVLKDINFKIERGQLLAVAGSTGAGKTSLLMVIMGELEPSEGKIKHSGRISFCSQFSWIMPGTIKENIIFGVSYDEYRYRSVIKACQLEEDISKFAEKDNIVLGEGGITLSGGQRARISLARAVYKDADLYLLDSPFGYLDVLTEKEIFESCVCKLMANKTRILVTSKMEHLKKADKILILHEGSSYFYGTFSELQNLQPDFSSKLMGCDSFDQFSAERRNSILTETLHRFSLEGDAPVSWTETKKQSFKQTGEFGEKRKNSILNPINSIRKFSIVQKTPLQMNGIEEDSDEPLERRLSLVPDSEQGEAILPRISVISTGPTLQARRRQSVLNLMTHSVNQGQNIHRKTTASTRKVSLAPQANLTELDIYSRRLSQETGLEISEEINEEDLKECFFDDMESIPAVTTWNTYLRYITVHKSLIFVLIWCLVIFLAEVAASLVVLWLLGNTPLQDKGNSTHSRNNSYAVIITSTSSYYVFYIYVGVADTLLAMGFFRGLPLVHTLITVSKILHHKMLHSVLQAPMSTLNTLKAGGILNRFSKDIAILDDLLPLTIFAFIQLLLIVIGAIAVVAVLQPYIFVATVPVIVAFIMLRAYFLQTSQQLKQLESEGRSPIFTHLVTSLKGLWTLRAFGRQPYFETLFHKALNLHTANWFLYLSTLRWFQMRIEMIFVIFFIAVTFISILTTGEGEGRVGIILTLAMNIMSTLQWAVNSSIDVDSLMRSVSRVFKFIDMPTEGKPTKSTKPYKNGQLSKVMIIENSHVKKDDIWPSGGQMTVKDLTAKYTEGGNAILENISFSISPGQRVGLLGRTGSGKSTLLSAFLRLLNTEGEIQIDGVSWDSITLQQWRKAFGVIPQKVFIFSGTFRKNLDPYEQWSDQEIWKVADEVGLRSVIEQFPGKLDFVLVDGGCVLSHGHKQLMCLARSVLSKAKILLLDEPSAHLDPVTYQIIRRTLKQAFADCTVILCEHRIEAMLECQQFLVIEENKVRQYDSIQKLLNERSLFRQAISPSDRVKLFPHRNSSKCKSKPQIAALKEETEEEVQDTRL
How it was run: as §1

WT-CFTR = WT-CFTR (Homo sapiens, UniProt P13569)
How it was run: as §1

S1149A-CFTR = S1149A-CFTR (Homo sapiens, UniProt P13569, S1149A)
How it was run: as §1

Y304F-CFTR = Y304F-CFTR (Homo sapiens, UniProt P13569, Y304F)
Chain of Y304F-CFTR (P13569 whole entry Y304F): as the sequence (P13569 whole entry D993A) above, with Y304F, A993D counted along it
How it was run: as §1

S1141R/G551D-CFTR = S1141R/G551D-CFTR (Homo sapiens, UniProt P13569, G551D/S1141R)
How it was run: as §1

F304Y-mCFTR = F304Y-mCFTR (Mus musculus, UniProt P26361, F304Y)
How it was run: as §1

WT-mCFTR = WT-mCFTR (Mus musculus, UniProt P26361); details: 2 mM ATP
How it was run: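 Mouse CFTR expressed in CHO cells; inside-out patches. Phosphorylated channels opened by 2 mM ATP before the potentiator was applied (one potentiator at 200 nM). 5 µM CFTRinh-172 added at the end of each recording for baseline.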

[2] = target: R347D-CFTR (ΔR-CFTR background) (Homo sapiens, UniProt P13569, R347D); details: pH 7.4
How it was run: as §2

Y304T-CFTR = Y304T-CFTR (Homo sapiens, UniProt P13569, Y304T)
How it was run: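 Relaxation assay: PKA-preactivated channels in 2 mM ATP at −30 mV exposed to test compound through a fast three-barrel perfusion system (dead time ∼30 ms). Current decay after sudden removal of 3 µM compound fitted with a single exponential to give relaxation time constant τ.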

N1138F/G551D-CFTR = N1138F/G551D-CFTR (Homo sapiens, UniProt P13569, G551D/N1138F)
How it was run: as §1

F312A-CFTR = F312A-CFTR (Homo sapiens, UniProt P13569, F312A); details: for ΔΔG: vs WT
[3] = CHO, read-out: Efficacy (% increase) of currents by GLPG1837

Chain of N1138L/G551D-CFTR (P13569 whole entry G551D/N1138L): as the sequence (P13569 whole entry D993A) above, with G551D, A993D, N1138L counted along it

CC1(C)Cc2c(sc(NC(=O)c3ccn[nH]3)c2C(N)=O)C(C)(C)O1 [GLPG1837, N-(3-carbamoyl-5,5,7,7-tetramethyl-5,7-dihydro-4H-thieno[2,3-c]pyran-2-yl)-lH-pyrazole-5-carboxamide]
EC50 (N1138L/G551D-CFTR): 80 ± 20 nM | Emax (N1138L/G551D-CFTR; [3]): 253 ± 32% | ΔΔG (N1138L/G551D-CFTR; GLPG1837, vs G551D): 1.96 kcal/mol | EC50 (N1138Y/G551D-CFTR): 400 ± 100 nM | ΔΔG (N1138Y/G551D-CFTR; GLPG1837, vs G551D): 1.01 kcal/mol | Effect of GLPG1837 on currents [1]: no effect | EC50 (S263A-CFTR): 270 ± 50 nM | Emax (S263A-CFTR; [3]): 148 ± 18% | ΔΔG (S263A-CFTR; GLPG1837, vs WT): -0.022 kcal/mol | EC50 (Q237A-CFTR): 920 ± 320 nM | Emax (Q237A-CFTR; [3]): 615% | ΔΔG (Q237A-CFTR; GLPG1837, vs WT): -0.748 kcal/mol | EC50 (D993A-CFTR): 360 ± 40 nM | Emax (D993A-CFTR; [3]): 283 ± 47% | ΔΔG (D993A-CFTR; GLPG1837, vs WT): -0.194 kcal/mol | EC50 (WT-CFTR): 260 ± 40 nM | Hill coefficient of the GLPG1837 effect (WT-CFTR): ≈ 1 | Emax (WT-CFTR; [3]): 115% | Saturating concentration of GLPG1837 (WT-CFTR; continuous presence of ATP): 3 µM | EC50 (S1149A-CFTR): 160 ± 30 nM | Emax (S1149A-CFTR; [3]): 139 ± 36% | ΔΔG (S1149A-CFTR; GLPG1837, vs WT): 0.287 kcal/mol | EC50 (Y304F-CFTR): 2280 ± 340 nM | Emax (Y304F-CFTR; [3]): 82 ± 12% | ΔΔG (Y304F-CFTR; GLPG1837, vs WT): -1.29 kcal/mol | Relaxation time constant upon removal of GLPG1837 (Y304F-CFTR; mean, n = 5): 5.5 ± 1.3 | EC50 (S1141R/G551D-CFTR): 510 ± 130 nM | ΔΔG (S1141R/G551D-CFTR; GLPG1837, vs G551D): 0.863 kcal/mol | EC50 (F304Y-mCFTR): 680 ± 180 nM | Potentiation of currents by GLPG1837 (F304Y-mCFTR): restores the potentiating effects; also recorded: Potentiation | Potentiation of currents by GLPG1837 (WT-mCFTR): does not potentiate | Effect of GLPG1837 on currents [2]: no effect | EC50 (Y304T-CFTR): > 3000 nM | Emax (Y304T-CFTR; [3]): > 101% | ΔΔG (Y304T-CFTR; GLPG1837, vs WT): <-1.45 kcal/mol | Relaxation time constant upon removal of GLPG1837 (Y304T-CFTR; mean, n = 5): 4.7 ± 0.8 s and < 5 s | EC50 (N1138F/G551D-CFTR): 160 ± 50 nM | Emax (N1138F/G551D-CFTR; [3]): 666 ± 131% | ΔΔG (N1138F/G551D-CFTR; GLPG1837, vs G551D): 1.55 kcal/mol | Emax (F312A-CFTR; CHO, read-out: Efficacy (% increase) of currents by GLPG1837, 30 µM ATP): 105 ± 12% | EC50 (F312A-CFTR; EC50 for GLPG1837, 30 µM ATP (Po ∼0.35)): 1300 ± 260 nM | EC50 (F312A-CFTR; EC50 for GLPG1837, 2 mM ATP): 400 ± 130 nM | ΔΔG (F312A-CFTR; GLPG1837, 30 µM ATP): -0.954 kcal/mol | ΔΔG (F312A-CFTR; GLPG1837, 2 mM ATP): -0.256 kcal/mol
